Ecoli rRNA inh = selective bacterial rRNA inhibition in E. coli; GFP signal change (wild-type ribosome), % (no concentration beside the values); 1.6% of 350,000 active; E. coli WT GFP vs humanized-ribosome RFP mutants, fluorescence, 24 h; active compounds read low; DMSO median 0, no signal -100;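 active means significant combined selectivity score with lowered wild-type GFP, culture density cut under 30%, mutant RFP and density less affected; inactive means any of these conditions unmet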
LGR2 antag = Drosophila LGR2 receptor signaling inhibition. 0.35% of 380,000 active. HEK293 LGR2, CRE-luciferase, bursicon-stimulated, 4 h. inhibition, % at 9.99 µM;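 active means drop in luminescence signal, shown as inhibition above about 50% in the replicate tests, limit read from the data, passing the limit was not always enough; inconclusive means probably only some replicates passing the limit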;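 further: agonist challenge used bursicon conditioned medium at about half maximal strength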
E-selectin induc = E-selectin induction on HUVECs; 0.37% of 260,000 active; activation, % at 7.58 µM; P16581; HUVEC E-selectin immunofluorescence imaging; normalized: neutral wells 0, TNF-alpha wells 100;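 active means mean E-selectin-positive cell signal at least 10% of the positive control, reached in at least 60% of replicates, without over 20% cell loss; inconclusive means no rule given, readout overlaps actives, possibly toxicity-flagged; inactive means the rest, including those meeting only one limit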
Target sequence (P16581 whole entry, looked up): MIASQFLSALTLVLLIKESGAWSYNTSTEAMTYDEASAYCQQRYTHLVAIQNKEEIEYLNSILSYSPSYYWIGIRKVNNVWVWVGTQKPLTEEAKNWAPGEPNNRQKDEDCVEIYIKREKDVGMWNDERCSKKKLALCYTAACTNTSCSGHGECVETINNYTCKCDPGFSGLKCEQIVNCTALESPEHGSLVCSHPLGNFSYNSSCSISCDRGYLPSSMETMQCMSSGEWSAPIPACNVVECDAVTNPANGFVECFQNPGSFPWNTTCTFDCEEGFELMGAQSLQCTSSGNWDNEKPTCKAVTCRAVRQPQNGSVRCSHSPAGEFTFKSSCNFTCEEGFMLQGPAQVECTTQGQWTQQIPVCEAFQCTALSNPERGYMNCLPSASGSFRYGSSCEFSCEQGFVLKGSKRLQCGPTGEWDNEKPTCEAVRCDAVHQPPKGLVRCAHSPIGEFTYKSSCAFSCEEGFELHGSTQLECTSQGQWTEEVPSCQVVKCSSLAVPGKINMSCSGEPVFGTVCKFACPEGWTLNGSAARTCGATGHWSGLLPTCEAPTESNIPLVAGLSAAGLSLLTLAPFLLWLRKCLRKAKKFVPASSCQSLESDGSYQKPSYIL
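Material: HUVEC primary endothelial cells; Amount: 3,000 cells per well; Dosing: single concentration; Medium: EGM-2 growth medium on 0.1% gelatin-coated wells; Read-out basis: percent E-selectin-positive cells; Signal: immunofluorescence imaging; Control set: TNF-alpha, DMSO.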
EWS-Fli inh = blocks EWS/Fli oncoprotein-driven transcription; A673 NR0B1-luciferase reporter, viability-normalised; inhibition, % at 12.6 µM; 0.67% of 350,000 active;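 active means mean inhibition of at least 50% after viability correction, with every replicate also passing that limit; inconclusive means mean reaches 50% but only one of two replicates passes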;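 further: firefly luciferase signal divided by Alamar Blue viability fluorescence both relative to DMSO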
An asterisk follows results filed as active; ? = inconclusive; nt = no result given. A selection: hits, their analogues and other compounds. The true share with any hit is near 2.4%.

SMILES	Ecoli rRNA inh	LGR2 antag	E-selectin induc	EWS-Fli inh
CC(C)CC#Cc1ccc([C@@H]2[C@H]3CN(C(=O)Nc4ccccc4)CCCCN3[C@H]2CO)cc1	-21.6	9.5	-0.3	4.0
O=C(N1CCOCC1)[C@@]1(Cc2ccccc2)N=C(c2ccc(OCCCO)cc2)O[C@H]1c1ccccc1	nt	nt	nt	13.0
O=C(C1CC1)N1CC[C@@H]2[C@H](CO)Nc3ccc(C#Cc4ccc(F)cc4)cc3[C@@H]21	-4.3	-4.0	34.0*	4.2
COc1ccccc1C1NC(=O)NC(C)=C1C(=O)OCc1ccccc1 (stereo not given)	-23.3*	-4.2	0.8	3.5
O=C(O)c1cc(N/N=C/C(Cl)=C/c2ccccc2)ccc1Cl	-24.3	73.3*	0.2	3.4
O=C(NCCOC(=O)Nc1cccc2ccccc12)OCc1ccccc1	-33.5*	-14.3	2.7	-3.5
CC(=O)Nc1ccc(NC(=S)NC(=O)C2CC2)cc1	2.2	-25.8	0.4	nt
CNC[C@H]1Oc2ccc(N)cc2CC(=O)N(C)C[C@H]1C	-0.3	nt	nt	nt
CN1CCN(Cc2c(C(=O)N/N=C/c3cccc(Br)c3)nnn2-c2nonc2N)CC1	0.9	-0.7	nt	51.8*
COc1cccc(-c2ccc3c(c2)[C@H]2[C@H](CCN2C(=O)CN2CCOCC2)[C@H](CO)N3)c1	-3.2	-11.2	0.1	-37.7
CCOC(=O)c1cnc2ccc(C(=O)OC)cc2c1NCCN1CCOCC1	-27.0*	-2.9	nt	2.2
COc1ccc(NC(=O)C(C)SCc2ccccc2)cc1OC (stereo not given)	-0.6	19.5	nt	-4.9
Cn1nc(C(F)(F)F)c2cc(C(=O)Nc3ccc(F)c(Cl)c3)sc21	-30.1*	12.7	-0.4	15.6
COc1cc(N2C(=O)C=CC2=O)ccc1N1C(=O)C=CC1=O	0.7	nt	nt	60.4*
C[C@@H]1CCCCO[C@@H](CN(C)C(=O)CCCN(C)C)[C@H](C)CN([C@H](C)CO)C(=O)c2cc(NC(=O)Nc3ccccc3)ccc2O1	0.2	-13.4	-0.1	-7.8
C[C@H](CO)N1C[C@H](C)[C@H](CN(C)C(=O)Nc2ccc3c(c2)OCO3)OCCCC[C@H](C)Oc2ccc(NC(=O)Nc3ccccc3)cc2C1=O	-2.4	31.3	nt	-11.8
O=C(NNC(=S)NC(=O)c1ccccc1[N+](=O)[O-])c1ccccc1[N+](=O)[O-]	-25.6*	4.5	nt	-2.5
CC(=O)N1[C@@H]2CN(S(=O)(=O)c3cccc(C)c3)c3ccccc3[C@@H]2[C@@H]1CO	2.0	3.8	-0.4	8.2
COc1ccc(CN2C(=O)[C@@H]3[C@H]4C(=O)O[C@H](c5ccccc5)[C@@H](C)N(C)C(=O)CC/C=C/[C@H]4O[C@@]34C=CCN(Cc3ccccc3)C(=O)[C@@H]24)cc1	nt	nt	nt	13.0
Cc1ccc(Nc2nc(-c3cccnc3)nc3ccccc23)cc1	33.7	11.6	-0.3	58.3*
C[C@H](CO)N1C[C@H](C)[C@H](CN(C)Cc2ccncc2)Oc2ccc(NS(C)(=O)=O)cc2CC1=O	-1.8	9.5	256.7*	7.9
CC(C)[C@@H]1COCn2nncc2CC[C@H](Cc2ccc(-c3ccccc3)cc2)C(=O)N1	2.1	nt	nt	nt
COc1ccc(NC(=O)Nc2cccc3c2O[C@@H](CN(C)S(=O)(=O)c2cccs2)[C@@H](C)CN([C@H](C)CO)C3=O)cc1	-3.4	13.2	0.0	-4.2
CCN1/C(=C\C(=S)Nc2ccccc2)Sc2ccccc21	nt	nt	0.4	-61.9
COc1ccc(NC(=O)Nc2ccc3c(c2)CC(=O)N([C@@H](C)CO)C[C@H](C)[C@@H](CN(C)C(=O)Nc2ccc(OC)cc2)O3)cc1	0.0	-15.6	-0.3	-2.5
SMILES	Ecoli rRNA inh	LGR2 antag	E-selectin induc	EWS-Fli inh
O=C(NC1CCCCC1)N[C@H]1CC[C@H](CC(=O)N2CCOCC2)O[C@H]1CO	1.9	3.2	0.2	-4.1
COc1cccc(/C=C2\SC(=S)N(C(C(=O)O)c3ccccc3)C2=O)c1OC (stereo not given)	-34.3*	-4.0	0.1	-8.7
C[C@@H]1CN([C@@H](C)CO)C(=O)c2cc(NC(=O)Cc3cn(C)c4ccccc34)ccc2O[C@H]1CN(C)Cc1ccc2c(c1)OCO2	1.1	1.9	38.9*	3.1
COc1ccc(/C=C/C(=O)c2ccc3c(c2)OCO3)cc1OC	-8.3	-23.1	-0.5	-37.8
COCC(=O)Nc1ccc2c(c1)[C@H]1C[C@@H](CC(=O)NCc3ccncc3)O[C@@H](CO)[C@H]1O2	7.1	-2.2	0.2	3.6
COc1ccc(C(=O)NNC(=O)c2ccc3ccccc3c2O)cc1	-23.8*	11.6	nt	12.7
